Experimental data published in PMC9817006 (Journal of psychopharmacology (Oxford, England), 2022).
Read-outs that look alike come from different tables or passages of the source.

Key:
[1] = molecular target: low sensitivity α4(3)β2(2) nAChR (Homo sapiens, UniProt P17787+P43681); experiment: Two-electrode voltage clamp in Xenopus oocytes, LS α4β2; assay type: cell-based
Procedure, shortened: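 LS α4β2 nAChR (human, cRNA in Xenopus oocytes) clamped at −60 mV, 24°C, with Ringer's (pH 7.2, 1 μM atropine) at 2 ml/min. Varying test compound concentrations applied for 12 s, then 181 s washout. Peak currents and net charge normalized to same-cell 100 μM ACh controls, then adjusted to ACh maximum determined separately; at least four oocytes.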

[2] = system: C57BL/6J mice; β2 WT and KO mice; experiment: Locomotor activity; assay type: in vivo
Procedure, shortened: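 Saline or test compound was given s.c. 15 min before mice entered photocell cages with two banks of eight beams. Beam interruptions were counted over 30 min. β2 WT and KO mice (8/group) received 0.5 mg/kg. For repeated dosing, mice (12/group) received saline or 0.01, 0.1, 0.5 or 1 mg/kg daily for 5 days, had 2 days without injection, and were challenged on day 8.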

rats = settings: ref Freitas et al., 2016; cited from earlier work
C57BL/6J mice [3] = experiment: Hot-plate test; assay type: in vivo; settings: 0.5 mg/kg s.c., 5-120 min
Procedure, shortened: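 Hot plate held at 55.0 °C, with mice confined in a 10 cm glass cylinder. Two control latencies were taken at least 10 min apart. Latency was scored at a jump or at licking of the front or hind paws. Mice (n=6/group) received saline or test compound 0.5 mg/kg s.c. and were tested at 5, 10, 15, 30, 60 and 120 min. %MPE = ((test−control)/(40−control)) × 100.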

ICR mice = experiment: Hot-plate test; assay type: in vivo
Procedure, shortened: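 Hot plate at 55.0 °C, mouse confined in a 10 cm glass cylinder. Two control latencies taken ≥10 min apart; endpoint is a jump or paw lick. ICR mice (6/group) given test compound s.c. (0.001–0.5 mg/kg) or saline and tested 5–120 min post-dose. %MPE = (test−control)/(40−control)×100.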

[4] = system: C57BL/6J mice; β2 and α6 WT and KO mice; experiment: Conditioned place preference; assay type: in vivo
Procedure, shortened: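 Three-chamber place conditioning in β2 and α6 WT and KO mice (C57BL/6J background, 8–10/group). Day 1: 5 min confinement to the middle chamber, then 15 min free access. Test compound (0.05 mg/kg s.c.) or vehicle given over three conditioning days, sessions 4 h apart, paired chamber randomized. Day 5: drug-free 15 min test. Score = drug-paired-side time on test day minus baseline.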

[5] = molecular target: high sensitivity α4(2)β2(3) nAChR (Homo sapiens, UniProt P17787+P43681); experiment: Two-electrode voltage clamp in Xenopus oocytes, HS α4β2; assay type: cell-based
Sequence of high sensitivity α4(2)β2(3) nAChR (P17787 26-502): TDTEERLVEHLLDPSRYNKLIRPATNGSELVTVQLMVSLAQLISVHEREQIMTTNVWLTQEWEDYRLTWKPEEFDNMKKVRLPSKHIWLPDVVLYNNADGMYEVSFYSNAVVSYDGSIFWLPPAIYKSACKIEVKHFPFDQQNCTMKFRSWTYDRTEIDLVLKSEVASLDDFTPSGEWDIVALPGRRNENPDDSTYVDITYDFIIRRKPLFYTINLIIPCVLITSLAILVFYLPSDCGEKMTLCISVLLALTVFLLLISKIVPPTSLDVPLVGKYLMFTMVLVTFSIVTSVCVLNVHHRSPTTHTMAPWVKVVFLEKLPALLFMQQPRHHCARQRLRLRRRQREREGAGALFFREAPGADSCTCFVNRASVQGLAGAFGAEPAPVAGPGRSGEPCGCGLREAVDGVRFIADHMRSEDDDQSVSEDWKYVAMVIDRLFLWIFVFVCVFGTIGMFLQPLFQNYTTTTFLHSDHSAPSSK
Sequence of high sensitivity α4(2)β2(3) nAChR (P43681 29-627 limits assumed): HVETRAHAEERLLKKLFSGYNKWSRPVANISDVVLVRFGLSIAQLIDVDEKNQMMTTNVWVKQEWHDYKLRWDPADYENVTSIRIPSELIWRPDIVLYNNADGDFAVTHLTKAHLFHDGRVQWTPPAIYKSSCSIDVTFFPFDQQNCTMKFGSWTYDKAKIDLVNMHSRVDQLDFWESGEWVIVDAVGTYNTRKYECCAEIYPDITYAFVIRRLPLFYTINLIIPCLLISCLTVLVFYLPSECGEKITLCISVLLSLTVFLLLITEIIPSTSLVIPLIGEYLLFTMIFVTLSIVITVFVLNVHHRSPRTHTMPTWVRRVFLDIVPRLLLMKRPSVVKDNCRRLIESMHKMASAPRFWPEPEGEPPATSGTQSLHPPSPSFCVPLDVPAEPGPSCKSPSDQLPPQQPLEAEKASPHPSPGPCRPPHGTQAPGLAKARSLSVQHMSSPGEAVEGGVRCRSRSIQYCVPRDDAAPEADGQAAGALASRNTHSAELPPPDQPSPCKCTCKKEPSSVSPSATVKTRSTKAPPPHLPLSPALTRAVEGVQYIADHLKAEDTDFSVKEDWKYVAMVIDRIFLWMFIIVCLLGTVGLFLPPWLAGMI
Sequence of high sensitivity α4(2)β2(3) nAChR (P17787 26-502): as the sequence (P17787 26-502) above
Procedure, shortened: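 Human HS α4β2 nAChR from in vitro–transcribed cRNA in Xenopus oocytes. Two-electrode clamp at −60 mV, 24°C, in Ringer's (pH 7.2, 1 μM atropine) perfused at 2 ml/min. Test compound over a concentration range as 12 s applications with 181 s washout. Peak current and net charge taken relative to same-cell 10 μM ACh controls, then scaled to ACh maximum from separate experiments; ≥4 oocytes.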

C57BL/6J mice [6] = experiment: Tail-flick test; assay type: in vivo; settings: 0.5 mg/kg s.c., 5-120 min
Procedure, shortened: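 Tail-flick test. A control latency (2–4 sec) was measured for each mouse before dosing, with a 10 sec maximum. Mice (n=6/group) received saline or test compound 0.5 mg/kg s.c. and were tested at 5, 10, 15, 30, 60 and 120 min. %MPE = ((test−control)/(10−control)) × 100.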

β3α4β2α6β2 nAChR = β3α4β2α6β2 nAChR (Homo sapiens, UniProt P17787+P43681+Q15825); experiment: Two-electrode voltage clamp in Xenopus oocytes, α6-containing concatemer; assay type: cell-based
Sequence of β3α4β2α6β2 nAChR (P43681 29-627 limits assumed): as the sequence (P43681 29-627 limits assumed) above
Sequence of β3α4β2α6β2 nAChR (P17787 26-502): as the sequence (P17787 26-502) above
Sequence of β3α4β2α6β2 nAChR (Q15825 26-494): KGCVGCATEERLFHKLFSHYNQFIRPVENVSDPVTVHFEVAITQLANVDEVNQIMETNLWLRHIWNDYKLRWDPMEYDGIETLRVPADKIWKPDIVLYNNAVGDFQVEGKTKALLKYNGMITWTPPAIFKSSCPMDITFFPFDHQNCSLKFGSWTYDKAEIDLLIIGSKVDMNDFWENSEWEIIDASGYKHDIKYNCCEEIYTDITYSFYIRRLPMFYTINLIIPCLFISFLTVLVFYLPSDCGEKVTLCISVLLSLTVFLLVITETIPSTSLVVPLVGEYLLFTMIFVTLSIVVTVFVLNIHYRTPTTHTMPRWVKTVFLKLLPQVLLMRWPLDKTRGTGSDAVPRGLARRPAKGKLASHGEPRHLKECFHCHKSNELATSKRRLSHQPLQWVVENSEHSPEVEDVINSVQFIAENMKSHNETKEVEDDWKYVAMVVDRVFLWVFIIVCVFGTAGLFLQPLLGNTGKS
Sequence of β3α4β2α6β2 nAChR (P17787 26-502): as the sequence (P17787 26-502) above
Procedure, shortened: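 α6-containing receptor expressed in Xenopus oocytes as a five-subunit human β3α4β2α6β2 concatemer cRNA. Voltage clamp at −60 mV, 24°C, in Ringer's (pH 7.2, 1 μM atropine). Test compound applied 12 s at varying concentrations, 181 s washout. Peak current and net charge referenced to same-cell 30 μM ACh controls and rescaled to ACh maximum from other experiments; ≥4 oocytes.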

[7] = system: C57BL/6J mice; β2 and α6 WT and KO mice; experiment: Formalin test; assay type: in vivo
[8] = α4(3)β2(2), normalized to the maximum ACh responses
[9] = α4(2)β2(3), normalized to the maximum ACh responses
[10] = β3α4β2α6β2, normalized to the maximum ACh responses
[11] = C57BL/6J mice, 0.5 mg/kg s.c., pretreatment 5, 15, 30, 60 min
[12] = α6 WT and KO mice, 0.5 mg/kg s.c., 15 min pretreatment
[13] = β2 WT mice, 0.5 mg/kg s.c., 15 min pretreatment

Sequence of low sensitivity α4(3)β2(2) nAChR (P17787 26-502): as above
Sequence of low sensitivity α4(3)β2(2) nAChR (P43681 29-627 limits assumed): as the sequence (P43681 29-627 limits assumed) above
Sequence of low sensitivity α4(3)β2(2) nAChR (P43681 29-627 limits assumed): as above

Ic1cncc(OC[C@@H]2CCN2)c1 [5IA, 5-Iodo-A-85380]
Efficacy (in words) ([1]; low sensitivity α4(3)β2(2)): very low efficacy | EC50 ([1]; read-out: Net Charge EC50, α4(3)β2(2)): 25 ± 14 nM | EC50 ([1]; read-out: Peak Currents EC50, α4(3)β2(2)): 37 ± 6.3 nM | Net Charge Imax [1, 8]: 0.22 ± 0.04 | Peak Currents Imax [1, 8]: 0.22 ± 0.1 | Locomotion after repeated injection, low dose (in words) ([2]; C57BL/6J mice, 0.01 mg/kg s.c. for 5 days, vs vehicle): stimulant effects on locomotion at days 3 and 5 | Locomotion after repeated injection, higher doses (in words) ([2]; C57BL/6J mice, 0.5 and 1 mg/kg s.c. for 5 days, days 1 and 2, vs vehicle): depressive effects at higher doses (0.5 and 1 mg/kg) | Tolerance to locomotor depressant effects (in words) ([2]; C57BL/6J mice, repeated injection of higher doses): Tolerance to the depressant effects of higher doses of 5IA developed progressively after day 2 | Attenuation of locomotion in β2 WT vs KO mice (in words) ([2]; β2 WT and KO mice, 0.5 mg/kg s.c.): this effect was only observed in β2 WT mice and not in β2 KO mice | Intracranial self-stimulation (ICSS) (in words) (rats): dose-dependently produced facilitated intracranial self-stimulation (ICSS) | Effect on acute thermal antinociception, hot plate test (in words) (C57BL/6J mice [3]): no significant effect of 5IA on acute thermal antinociception in the hot plate or tail-flick test | Antinociceptive response, hot-plate test (ICR mice; 0.001 mg/kg s.c., 5 min after injection): 8 ± 3 % MPE | Antinociceptive response, hot-plate test (ICR mice; 0.001 mg/kg s.c., 10 min after injection): 10 ± 3 % MPE | Antinociceptive response, hot-plate test (ICR mice; 0.001 mg/kg s.c., 15 min after injection): 10 ± 5 % MPE | Antinociceptive response, hot-plate test (ICR mice; 0.001 mg/kg s.c., 30 min after injection): 4 ± 3 % MPE | Antinociceptive response, hot-plate test (ICR mice; 0.001 mg/kg s.c., 60 min after injection): 8 ± 5 % MPE | Antinociceptive response, hot-plate test (ICR mice; 0.001 mg/kg s.c., 120 min after injection): 11 ± 5 % MPE | Antinociceptive response, hot-plate test (ICR mice; 0.01 mg/kg s.c., 5 min after injection): 9 ± 3 % MPE | Antinociceptive response, hot-plate test (ICR mice; 0.01 mg/kg s.c., 10 min after injection): 7 ± 3 % MPE | Antinociceptive response, hot-plate test (ICR mice; 0.01 mg/kg s.c., 15 min after injection): 7 ± 3 % MPE | Antinociceptive response, hot-plate test (ICR mice; 0.01 mg/kg s.c., 30 min after injection): 5 ± 3 % MPE | Antinociceptive response, hot-plate test (ICR mice; 0.01 mg/kg s.c., 60 min after injection): 13 ± 6 % MPE | Antinociceptive response, hot-plate test (ICR mice; 0.01 mg/kg s.c., 120 min after injection): 5 ± 3 % MPE | Antinociceptive response, hot-plate test (ICR mice; 0.1 mg/kg s.c., 5 min after injection): 7 ± 2 % MPE | Antinociceptive response, hot-plate test (ICR mice; 0.1 mg/kg s.c., 10 min after injection): 6 ± 3 % MPE | Antinociceptive response, hot-plate test (ICR mice; 0.1 mg/kg s.c., 15 min after injection): 3 ± 2 % MPE | Antinociceptive response, hot-plate test (ICR mice; 0.1 mg/kg s.c., 30 min after injection): 0 ± 0 % MPE | Antinociceptive response, hot-plate test (ICR mice; 0.1 mg/kg s.c., 60 min after injection): 8 ± 4 % MPE | Antinociceptive response, hot-plate test (ICR mice; 0.1 mg/kg s.c., 120 min after injection): 14 ± 6 % MPE | Antinociceptive response, hot-plate test (ICR mice; 0.5 mg/kg s.c., 5 min after injection): 17 ± 5 % MPE | Antinociceptive response, hot-plate test (ICR mice; 0.5 mg/kg s.c., 10 min after injection): 11 ± 8 % MPE | Antinociceptive response, hot-plate test (ICR mice; 0.5 mg/kg s.c., 15 min after injection): 18 ± 9 % MPE | Antinociceptive response, hot-plate test (ICR mice; 0.5 mg/kg s.c., 30 min after injection): 10 ± 6 % MPE | Antinociceptive response, hot-plate test (ICR mice; 0.5 mg/kg s.c., 60 min after injection): 11 ± 7 % MPE | Antinociceptive response, hot-plate test (ICR mice; 0.5 mg/kg s.c., 120 min after injection): 11 ± 4 % MPE | Effect on acute thermal antinociception, hot plate test (in words) (ICR mice; 0.001-0.5 mg/kg s.c., 5-120 min): no significant effect of 5IA on acute thermal antinociception in the hot plate test | Conditioned place preference, dose-response (in words) ([4]; C57BL/6J mice, 0.01, 0.05, 0.1, 0.5 or 1 mg/kg s.c.): significant 5IA induced-CPP at 0.05 and 0.1 mg/kg, but not at 0.01, 0.5, and 1 mg/kg | Conditioned place preference, α6 WT vs KO (in words) ([4]; α6 WT and KO mice, 0.05 mg/kg s.c.): no significant difference in 5IA-induced CPP between α6 WT and KO mice | Conditioned place preference (in words) ([4]; β2 KO mice, 0.05 mg/kg s.c.): significantly abolished in β2 KO mice | Conditioned place preference (in words) ([4]; β2 WT mice, 0.05 mg/kg s.c.): significant CPP in comparison to their vehicle counterparts | Effect on current duration (in words) ([5]; HS α4β2 receptors): prolonged the currents | Efficacy (in words) ([5]; high sensitivity α4(2)β2(3)): full agonist | EC50 ([5]; read-out: Net Charge EC50, α4(2)β2(3)): 62 ± 11 nM | EC50 ([5]; read-out: Peak Currents EC50, α4(2)β2(3)): 42 ± 2 nM | Net Charge Imax [5, 9]: 3.0 ± 0.18 | Peak Currents Imax [5, 9]: 1.3 ± 0.02 | Effect on acute thermal antinociception, tail-flick test (in words) (C57BL/6J mice [6]): no significant effect of 5IA on acute thermal antinociception in the hot plate or tail-flick test | EC50 (β3α4β2α6β2 nAChR; read-out: Net Charge EC50, β3α4β2α6β2): 19 ± 0.4 nM | EC50 (β3α4β2α6β2 nAChR; read-out: Peak Currents EC50, β3α4β2α6β2): 11 ± 0.01 nM | Efficacy (in words) (β3α4β2α6β2 nAChR; α6-containing subtypes): intermediate efficacy | Net Charge Imax (β3α4β2α6β2 nAChR; [10]): 0.76 ± 0.01 | Peak Currents Imax (β3α4β2α6β2 nAChR; [10]): 0.78 ± 0.1 | Paw licking, formalin test phase I, time course (in words) [7, 11]: significant effects of 5IA treatment at 5, 15, 30, and 60 min in phase I | Paw licking, formalin test phase II, time course (in words) [7, 11]: significant differences observed at only 5 and 15 minutes | Paw licking, formalin test, dose-response (in words) ([7]; C57BL/6J mice, 0.01, 0.1, 0.5 mg/kg s.c., 15 min pretreatment, vs vehicle): significant attenuation of paw licking responses at 0.1 and 0.5 mg/kg | Paw licking, formalin test phase I (in words) [7, 12]: completely blocked the paw licking behavior in both α6 WT and KO mice in phase I | Paw licking, formalin test phase II (in words) [7, 12]: only partially inhibited it in phase II | Paw licking, formalin test phase I (in words) [7, 13]: significantly attenuated paw licking time in phase I | Paw licking, formalin test phase II (in words) [7, 13]: partially decreased paw licking time in phase II
